Experimental data published in ChEMBL document CHEMBL1148725, “2,2,2-Trichloro-N-({2-[2-(dimethylamino)ethyl]-1,3-dioxo-2,3-dihydro-1H-benzo[de]isoquinolin- 5-yl}carbamoyl)acetamide (UNBS3157), a novel nonhematotoxic naphthalimide derivative with potent antitumor activity” (J Med Chem, 2007).
Active and inactive are the calls of the source. The rule behind the calls is not given here.

Assays:
L1210 [1] = experiment: Antitumor activity in L1210 cells xenografted B6D2F1 mouse at 160 mg/kg, ip relative to control; type: functional; conditions: route intraperitoneal
Outline: (§1)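 Mice grafted with L1210 leukaemia cells on day 0, then dosed i.p. four times weekly on days 1-4 and 8-11. Five mice per group. Outcome is %T/C, the median survival of treated over control. Kruskal-Wallis test followed by Dunn comparisons against control.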

Mus musculus [2] = experiment: Hematotoxicity in B6D2F1 mouse assessed as WBC count at 10 mg/kg, iv; type: organism-based; set-up: dose 10 mg/kg, route intravenous; conditions: in vivo
LoVo = experiment: Antiproliferative activity against LoVo cells after 72 hrs by MTT assay; type: functional, cell-based, Homo sapiens; conditions: Homo sapiens, LoVo, 72 h
Outline: (§2)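 Cells cultured with each compound for three days; growth then read by the MTT colorimetric assay and reported as IC50 (µM).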

Mus musculus [3] = experiment: Hematotoxicity in B6D2F1 mouse assessed as platelet count at 10 mg/kg, iv; type: organism-based; set-up: dose 10 mg/kg, route intravenous; conditions: in vivo
DU-145 [4] = experiment: Induction of apoptosis in human DU145 cells assessed as p53 activation; type: functional, cell-based
Outline: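 PC-3 and DU-145 cells treated over 72 h at 1 and 10 µM, compared with untreated cells. p53, PARP cleavage and procaspase-3/-9 activation assessed by immunoblotting.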

[5] = Antiproliferative activity against Hs683 cells after 72 hrs by MTT assay; type: functional, cell-based, Homo sapiens, Hs 683; conditions: Homo sapiens, Hs 683, 72 h; outline: as §2
DU-145 [6] = experiment: Induction of senescence in human DU145 cells; type: functional, cell-based
Outline: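 SA-β-galactosidase staining of PC-3 and DU-145 prostate cancer cells after 72 h at 10 µM; adriamycin 20 nM as positive control; expressed as percentage of positively stained cells.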

PC-3 [7] = experiment: Induction of autophagy in human PC3 cells by acridine orange staining at 10 uM after 72 hrs; type: functional
Mus musculus [8] = experiment: Hematotoxicity in B6D2F1 mouse assessed as WBC count at 160 mg/kg, po; type: organism-based; set-up: dose 160 mg/kg, route oral; conditions: in vivo
DU-145 [9] = experiment: Induction of autophagy in human DU145 cells by acridine orange staining at 10 uM after 72 hrs; type: functional
Mus musculus [10] = experiment: Hematotoxicity in B6D2F1 mouse assessed as RBC count at 120 mg/kg, po; type: organism-based; set-up: dose 120 mg/kg, route oral; conditions: in vivo
L1210 [11] = experiment: Antitumor activity in L1210 cells xenografted B6D2F1 mouse at 120 mg/kg, ip relative to control; type: functional; conditions: route intraperitoneal; outline: as §1
PC-3 [12] = experiment: Cell cycle arrest in PC3 cells assessed as accumulation at G2 phase at 10 uM after 72 hrs; type: functional, cell-based; conditions: Homo sapiens
Outline: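 PC-3 or DU-145 cells treated for 72 h with 0, 1 or 10 µM. Cell-cycle distribution (G0/G1, S, G2/M) determined by propidium iodide staining.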

MCF7 [13] = experiment: Induction of apoptosis in human MCF7 cells assessed as p53 activation; type: functional, cell-based
Outline: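 MCF-7 cells treated and p53 activation assessed by immunoblotting, with tubulin as loading control. Adriamycin (2.5 µM, 24 h) served as positive control.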

[14] = target: T1, DNA topoisomerase 1 (Homo sapiens) (UniProt P11387); experiment: Inhibition of human topoisomerase 1 by DNA unwinding test
T1 sequence (whole entry): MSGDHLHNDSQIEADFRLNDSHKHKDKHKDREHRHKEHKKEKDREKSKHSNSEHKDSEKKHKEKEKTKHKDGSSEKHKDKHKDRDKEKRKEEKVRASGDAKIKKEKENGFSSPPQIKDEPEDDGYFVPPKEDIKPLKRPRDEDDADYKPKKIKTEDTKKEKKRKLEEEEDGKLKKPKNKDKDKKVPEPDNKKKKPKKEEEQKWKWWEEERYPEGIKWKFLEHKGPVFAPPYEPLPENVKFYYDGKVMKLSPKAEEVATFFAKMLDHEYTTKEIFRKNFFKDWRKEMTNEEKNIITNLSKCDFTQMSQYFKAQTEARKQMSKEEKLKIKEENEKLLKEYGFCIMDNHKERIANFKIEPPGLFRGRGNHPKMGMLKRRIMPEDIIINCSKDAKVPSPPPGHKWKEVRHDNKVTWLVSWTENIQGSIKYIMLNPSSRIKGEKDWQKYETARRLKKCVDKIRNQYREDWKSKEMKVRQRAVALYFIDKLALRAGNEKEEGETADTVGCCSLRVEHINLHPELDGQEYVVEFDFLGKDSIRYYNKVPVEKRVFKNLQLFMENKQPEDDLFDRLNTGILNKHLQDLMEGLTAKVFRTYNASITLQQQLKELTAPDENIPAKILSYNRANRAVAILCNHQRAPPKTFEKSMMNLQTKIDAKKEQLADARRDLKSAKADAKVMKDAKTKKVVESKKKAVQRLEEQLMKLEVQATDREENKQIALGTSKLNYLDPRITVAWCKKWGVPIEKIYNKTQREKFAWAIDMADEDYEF
Outline: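 DNA unwinding assay: relaxed pBR322 plasmid converted to supercoiled form in presence of topoisomerase I; compounds at final 4–32 µM (one up to 15–55 µM); ethidium bromide-stained agarose gels; UC50 taken as concentration shifting relaxed band to midpoint between supercoiled and relaxed states.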

Mus musculus [15] = experiment: Hematotoxicity in B6D2F1 mouse assessed as WBC count at 80 mg/kg, po; type: organism-based; set-up: dose 80 mg/kg, route oral; conditions: in vivo
MCF7 [16] = experiment: Antiproliferative activity against MCF7 cells after 72 hrs by MTT assay; type: functional, cell-based, Homo sapiens; conditions: Homo sapiens, MCF7, 72 h; outline: as §2
Mus musculus [17] = experiment: Hematotoxicity in B6D2F1 mouse assessed as WBC count at 20 mg/kg, iv; type: organism-based; set-up: dose 20 mg/kg, route intravenous; conditions: in vivo
L1210 [18] = experiment: Antitumor activity in L1210 cells xenografted B6D2F1 mouse at 10 mg/kg, ip relative to control; type: functional; conditions: route intraperitoneal; outline: as §1
MDA-MB-231 = experiment: Antitumor activity against human MDA-MB-231 cells xenografted in immunocompromised mouse at 10 mg/kg, iv

CN(C)CCN1C(=O)c2cccc3cc(NC(=O)NC(=O)C(Cl)(Cl)Cl)cc(c23)C1=O
Activity (L1210 [1]): 300%
Activity (Mus musculus [2]): 3.92 10^3 /uL
IC50 (LoVo): 0.9 µM
Activity (Mus musculus [3]): 402 10^3 /uL
Activity (DU-145 [4]): inactive
IC50 [5]: 0.8 µM
Activity (DU-145 [6]): Active
Activity (PC-3 [7]): 35%
Activity (Mus musculus [8]): 2.82 10^3 /uL
Activity (DU-145 [9]): 10%
Activity (Mus musculus [10]): 10.13 10^6 /uL
Activity (L1210 [11]): 281%
Activity (PC-3 [12]): Active
Activity (MCF7 [13]): inactive
UC50 [14]: 40 µM
Activity (Mus musculus [15]): 3.21 10^3 /uL
IC50 (MCF7 [16]): 1.8 µM
Activity (Mus musculus [17]): 2.92 10^3 /uL
Activity (L1210 [18]): 197%
Activity (MDA-MB-231): Active
